This is an account of results in ChEMBL document CHEMBL3351948, “Synthesis of gallinamide A analogues as potent falcipain inhibitors and antimalarials” (J Med Chem, 2014).

The target of assay [1] is T1, Falcipain 2 (Plasmodium falciparum, UniProt Q9N6S8).
T1 sequence (Q9N6S8 whole entry): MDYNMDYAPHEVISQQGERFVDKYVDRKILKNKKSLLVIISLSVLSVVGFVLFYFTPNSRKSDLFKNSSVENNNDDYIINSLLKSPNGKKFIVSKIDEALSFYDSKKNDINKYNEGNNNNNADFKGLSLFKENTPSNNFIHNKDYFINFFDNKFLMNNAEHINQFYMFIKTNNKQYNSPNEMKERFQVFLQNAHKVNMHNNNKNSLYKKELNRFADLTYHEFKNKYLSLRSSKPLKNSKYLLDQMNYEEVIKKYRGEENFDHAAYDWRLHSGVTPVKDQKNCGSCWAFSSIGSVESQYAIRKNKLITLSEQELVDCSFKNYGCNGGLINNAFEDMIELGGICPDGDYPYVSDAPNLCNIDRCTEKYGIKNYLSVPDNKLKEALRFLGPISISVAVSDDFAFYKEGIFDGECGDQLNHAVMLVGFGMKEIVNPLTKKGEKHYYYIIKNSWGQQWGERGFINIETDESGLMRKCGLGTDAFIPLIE
The experiment in a line: Inhibition of Plasmodium falciparum FP2 using Z-Phe-Arg-AMC as substrate incubated for 30 mins prior to substrate addition measured after 30 mins by fluorescence assay. In short, it runs like this: (§1)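 The assay read enzyme activity with a fluorescence-based kinetic method and reported IC50 in nM. Values are means with standard error of the mean from three experiments.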

Assay [2] can be described thus: Inhibition of Plasmodium falciparum FP3 using Z-Phe-Arg-AMC as substrate incubated for 30 mins prior to substrate addition measured after 30 mins by fluorescence assay. In short, it runs like this: as §1
Assay [3] relates to Plasmodium falciparum. Description: Antiplasmodial activity against chloroquine-sensitive Plasmodium falciparum 3D7 infected in human erythrocytes by [3H]-hypoxanthine incorporation assay. The class given is functional, organism-based. In short, it runs like this:
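IC50 against the chloroquine-sensitive 3D7 strain was measured by [3H]-hypoxanthine incorporation in cultured parasites. Values are means with standard error of the mean from three experiments.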

Assay [4] relates to Plasmodium falciparum. Description: Antiplasmodial activity against Plasmodium falciparum 3D7 trophozoite stage assessed as swollen food vacuole after 3 days by Giemsa staining-based assay. The class given is functional, organism-based.
Assay [5] deals with Plasmodium falciparum. The experiment in a line: Antiplasmodial activity against multidrug-resistant Plasmodium falciparum Dd2 infected in human erythrocytes by [3H]-hypoxanthine incorporation assay. The class given is functional, organism-based. In short, it runs like this:
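Chloroquine-resistant P. falciparum Dd2 strain; IC50 reported with standard error of the mean from three experiments.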

Assay [6] in a line: Cytotoxicity against […] cells assessed as cell viability by AlamarBlue assay. The class given is cell-based. The following applies: Homo sapiens.
In assay [7] the test system is Plasmodium falciparum. Description: Inhibition of Plasmodium falciparum AP-M1.
Assay [8] has as its system Plasmodium falciparum. The experiment in a line: Inhibition of Plasmodium falciparum AP-M17.
Assay [9] deals with Plasmodium falciparum. Description: Inhibition of Plasmodium falciparum AP-M18.
Assay [10] deals with Procathepsin L (Homo sapiens) (UniProt P07711). The experiment in a line: Inhibition of human cathepsin L expressed in Pichia pastoris using N-Cbz-Phe-Arg-7-amino-4-methylcoumarin as substrate incubated for 90 mins prior to substrate addition measured after 30 mins by fluorescence assay.
Chain of Procathepsin L (Homo sapiens) (P07711 114-333 limits assumed): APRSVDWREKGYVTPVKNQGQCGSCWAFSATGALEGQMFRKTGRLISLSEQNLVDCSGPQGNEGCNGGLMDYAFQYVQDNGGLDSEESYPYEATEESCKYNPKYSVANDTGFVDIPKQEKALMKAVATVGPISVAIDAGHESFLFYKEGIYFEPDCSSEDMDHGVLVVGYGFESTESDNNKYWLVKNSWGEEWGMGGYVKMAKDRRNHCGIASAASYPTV
Assay [11] relates to Plasmodium falciparum. The experiment in a line: Antiplasmodial activity against Plasmodium falciparum 3D7 trophozoite stage assessed as swollen food vacuole at <5 nM after 3 days by Giemsa staining-based assay. The class given is functional, organism-based.
Assay [12] deals with Plasmodium falciparum. Description: Antiplasmodial activity against Plasmodium falciparum 3D7. Type of assay: functional, organism-based. A digest of the protocol: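 Chloroquine-sensitive P. falciparum 3D7 cultures; growth inhibition read out as [3H]-hypoxanthine incorporation; IC50 reported with standard error of the mean from three experiments.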
A short description of assay [13]: Inhibition of FP1 in Plasmodium falciparum trophozoite stage after 1 hr by SDS-PAGE analysis.
In assay [14] the target is T1, Falcipain 2. Description: Inhibition of FP2 in Plasmodium falciparum trophozoite stage after 1 hr by SDS-PAGE analysis.
Assay [15] deals with T1, Falcipain 2. Description: Inhibition of FP2' in Plasmodium falciparum trophozoite stage after 1 hr by SDS-PAGE analysis.
The nature of assay [16]: Inhibition of FP3 in Plasmodium falciparum trophozoite stage after 1 hr by SDS-PAGE analysis.

The source made the active and inactive calls. The rule behind the calls is not given here. *1 amine or outer side, *2 acyl side, *3 side chain or, on linkers, in order; H or OH if unused. Where a SMILES comes first, the peptide text is derived from it. [ ]: non-standard residue; d: D form. The star is where a group is joined. Pentenoic(2E,4S-NH2) = C[C@@H](/C=C/C(=O)[*:2])N[*:1]; X1 = CC[C@H](C)[C@@H](C(=O)*)N(C)C; NHBn = c1ccc(CN*)cc1

Take `CO[C@H]1CC(=O)N(C(=O)/C=C/[C@H](C)NC(=O)[C@H](CC(C)C)NC(=O)[C@H](CC(C)C)NC(=O)[C@H](C(C)C)N(C)C)[C@H]1C`: the IC50 in [1] came to 2.81 nM; in [2] it was 163 nM; in assay [3], 210 nM. Also, the outcome in assay [4] was Active.
Turning to `COC1=CC(=O)N(C(=O)/C=C/[C@H](C)NC(=O)[C@H](CC(C)C)NC(=O)[C@H](CC(C)C)NC(=O)[C@H](C(C)C)N(C)C)[C@H]1Cc1c[nH]c2ccccc12`, the IC50 in assay [1] came out at 12 nM; in [2], 66.7 nM; in assay [3], 9.7 nM; in assay [5] it was 29 nM; in assay [6], 8500 nM. Further, the INH in assay [7], in assay [8] and in assay [9] was over 10 µM throughout. Besides, the inhibition entry in assay [10] is “Active”. In assay [11], the outcome was Active.
Take `COC1=CC(=O)N(C(=O)/C=C/[C@H](C)NC(=O)[C@H](CC(C)C)NC(=O)[C@H](CC(C)C)NC(=O)[C@H](C(C)C)N(C)C)[C@H]1C(C)C`: the IC50 turned out to be 9.52 nM in [1]; 131 nM in assay [2]; 16.6 nM in assay [3]; 165 nM in assay [5]; 9650 nM in [6]. Further, the INH in assay [7], in assay [8] and in assay [9] was over 10 µM in each case. The inhibition entry in [10] is “Active”. Moreover, the result in assay [11] was Active.
In the case of `CC[C@H](C)[C@@H](C(=O)N[C@@H](CC(C)C)C(=O)N[C@@H](CC(C)C)C(=O)N[C@@H](C)/C=C/C(=O)N[C@@H](C)C(=O)N1C[C@@H](O)C[C@H]1C(=O)OC)N(C)C`, the results for the IC50 in [1], in assay [2] and in [3] were 7700 nM, over 50000 nM and 1900 nM, respectively. The outcome in [4] was Active.
Turning to `COC1=CC(=O)N(C(=O)/C=C/[C@H](C)NC(=O)[C@H](CC(C)C)NC(=O)[C@H](CC(C)C)NC(=O)[C@H](C(C)C)N(C)C)[C@H]1Cc1ccc(O)cc1`, the IC50 in assay [1] was determined as 5.25 nM; in assay [2] it was 81.4 nM; in assay [3], 20 nM; in assay [5] it was 67 nM; in assay [6], 18900 nM. Further, the INH in assay [7], in assay [8] and in assay [9] was over 10 µM each time. In addition, the inhibition entry in [10] is “Active”. The result in [11] was Active.
`CC(C)C[C@H](NC(=O)[C@H](CC(C)C)NC(=O)[C@H](C(C)C)N(C)C)C(=O)N[C@@H](C)/C=C/C(=O)N[C@@H](C)C(=O)Nc1nccs1`: the figures for the IC50 in [1], in assay [2] and in assay [3] were 2500 nM, 34000 nM and 1100 nM, respectively. Also, the result in assay [4] was Active.
On to `COC1=CC(=O)N(C(=O)CC[C@H](C)NC(=O)[C@H](CC(C)C)NC(=O)[C@H](CC(C)C)NC(=O)[C@H](C(C)C)N(C)C)[C@H]1C`, for which the IC50 was 3710 nM in assay [1], over 50000 nM in assay [2] and 4380 nM in assay [3]. In [4], the outcome was inactive.
Take `COC1=CC(=O)N(C(=O)/C=C/[C@H](C)NC(=O)[C@H](CC(C)C)NC(=O)[C@H](CC(C)C)NC(=O)[C@H](C(C)C)N(C)C)[C@H]1C`: the IC50 was found to be 6.78 nM in [1]; 292 nM in assay [2]; 89.3 nM in assay [3]; 302 nM in assay [5]; 14200 nM in assay [6]. Further, the result in [4] was Active. For the same compound, the INH in assay [7], in assay [8] and in assay [9] was over 10 µM throughout. Besides, the inhibition result in assay [10] is “Active”.
As to `CC(C)C[C@H](NC(=O)[C@H](CC(C)C)NC(=O)[C@@H]1CCCN1C)C(=O)N[C@@H](C)/C=C/C(=O)N[C@@H](C)C(=O)NCc1ccccc1`, the IC50 amounted to 6000 nM in [1], 46000 nM in assay [2] and 6600 nM in [3]. For the same compound, the outcome in [4] was Active.
With `CC(C)C[C@H](NC(=O)[C@H](CC(C)C)NC(=O)[C@H](C(C)C)N(C)C)C(=O)N[C@@H](C)/C=C/C(=O)N1CC(OCc2ccccc2)=CC1=O`, the IC50 in [1] stood at 9.59 nM; in assay [2], 196 nM; in assay [3], 96 nM. Further, in [11], the outcome was Active.
On to `CC[C@H](C)[C@@H](C(=O)N[C@@H](CC(C)C)C(=O)N[C@@H](CC(C)C)C(=O)N[C@@H](C)/C=C/C(=O)N[C@@H](C)C(=O)NCc1ccccc1)N(C)C`, for which the IC50 is 10500 nM in [1]; over 25000 nM in assay [2]; 540 nM in [3]; 421 nM in assay [5]; over 50000 nM in [6]. Moreover, in assay [4], the outcome was Active. For the same compound, the INH in [7], in assay [8] and in assay [9] was over 10 µM throughout. The inhibition result in assay [10] was “Active”.
For the compound `CC[C@H](C)[C@@H](C(=O)N[C@@H](CC(C)C)C(=O)N[C@@H](CC(C)C)C(=O)N[C@H](C(=O)N[C@@H](C)/C=C/C(=O)N[C@@H](C)C(=O)NCc1ccccc1)C(C)C)N(C)C` (X1-LLV[Pentenoic(2E,4S-NH2)]A-NHBn), the IC50 in assay [1], in [2] and in assay [3] was over 50000 nM throughout. Moreover, in assay [4], the outcome was Active.
Regarding `CO[C@H]1CC(=O)N(C(=O)CC[C@H](C)NC(=O)[C@H](CC(C)C)NC(=O)[C@H](CC(C)C)NC(=O)[C@H](C(C)C)N(C)C)[C@H]1C`, the IC50 in assay [1], in assay [2] and in [3] was over 50000 nM throughout. Further, the result in [4] was inactive.
Consider `CC(C)C[C@H](NC(=O)[C@H](CC(C)C)NC(=O)[C@H](C(C)C)N(C)C)C(=O)N[C@@H](C)/C=C/C(=O)N1C(=O)C=C(OCc2ccccc2)[C@@H]1C(C)C`, for which the IC50 in assay [1] is 6.86 nM; in assay [2], 182 nM; in assay [3], 62 nM. For the same compound, in assay [11], the outcome was Active.
Consider `CC(C)C[C@H](NC(=O)[C@H](CC(C)C)NC(=O)[C@@H](C(C)C)N(C)C)C(=O)N[C@@H](C)/C=C/C(=O)N[C@@H](C)C(=O)NCc1ccccc1`, for which the IC50 was 3400 nM in assay [1]; over 25000 nM in assay [2]; 5400 nM in assay [3]; 170 nM in assay [5]; over 50000 nM in assay [6]. Besides, the outcome in assay [4] was Active. The INH in assay [7], in assay [8] and in [9] was over 10 µM in each case. The inhibition result in assay [10] is “Active”.
With `CC[C@H](C)[C@@H](C(=O)O[C@@H](CC(C)C)C(=O)N[C@@H](CC(C)C)C(=O)N[C@@H](C)/C=C/C(=O)N1C(=O)C=C(OC)[C@@H]1C)N(C)C` [GALLINAMIDE A], the IC50 in assay [12] worked out at 50 nM; in assay [13] it was 140 nM; in assay [14], 8.5 nM; in [15] it was 8.5 nM; in assay [16], 22 nM.
Take `CC[C@H](C)[C@@H](C(=O)N[C@@H](CC(C)C)C(=O)N[C@@H](CC(C)C)C(=O)N[C@H](C(=O)N[C@@H](C)/C=C/C(=O)N[C@@H](C)C(=O)N1C[C@@H](O)C[C@H]1C(=O)OC)C(C)C)N(C)C`: the IC50 in assay [1], in [2] and in assay [3] was over 50000 nM throughout. For the same compound, the outcome in assay [4] was Active.
Take `CC(C)C[C@H](NC(=O)[C@H](CC(C)C)NC(=O)[C@H](C(C)C)N(C)C)C(=O)N[C@@H](C)/C=C/C(=O)N[C@@H](C)C(=O)NCc1ccccc1`: the IC50 was 11500 nM in assay [1]; over 25000 nM in assay [2]; 320 nM in assay [3]; 378 nM in assay [5]; over 50000 nM in assay [6]. Further, the outcome in assay [4] was Active. The INH in [7], in assay [8] and in assay [9] was over 10 µM in each case. Also, the inhibition entry in assay [10] is “Active”.
In the case of `COC1=CC(=O)N(C(=O)/C=C/[C@H](C)NC(=O)[C@H](CC(C)C)NC(=O)[C@H](CC(C)C)NC(=O)[C@H](C(C)C)N(C)C)C1`, the IC50 in [1] was found to be 24.8 nM; in [2] it was 225 nM; in assay [3], 57.3 nM; in [5] it was 419 nM; in assay [6], 16300 nM. Further, the INH in [7], in [8] and in assay [9] was over 10 µM in each case. Besides, the inhibition result in assay [10] was “Active”. Moreover, the result in assay [11] was Active.
